The results in this text go back to ChEMBL document CHEMBL1914320, “C4-alkylthiols with activity against Moraxella catarrhalis and Mycobacterium tuberculosis” (Bioorg Med Chem, 2011).

Calls of active or inactive are those of the source. The calls are words filed in the database; no cut-off is given here.

Assay [1] deals with Escherichia coli. Nature of the assay: Antibacterial activity against non-beta-lactamase producing Escherichia coli ATCC 25922 after 48 hrs by microdilution broth method. The assay is classed as functional, organism-based. The essentials: (§1)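 Broth microdilution followed CLSI guidelines. Compound was dissolved in 95% ethanol, diluted at least 10-fold into Mueller-Hinton broth, then serially two-fold diluted from 500 to 15.6 μg/mL. Actively growing culture was added at 5 × 10^5 cells/mL. Plates ran 48 h at 37 °C, scored for visible growth at 24 and 48 h. MIC was the lowest concentration without growth. For MBC, 10 μL from each clear well was plated on MH agar. Controls were ethanol and penicillin. Triplicate.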

Assay [2] relates to Staphylococcus aureus. Nature of the assay: Antibacterial activity against non-beta-lactamase producing Staphylococcus aureus ATCC 25923 after 48 hrs by microdilution broth method. Type of assay: functional, organism-based. The essentials:
as §1
On the technique in general: In broth dilution the organism is exposed to a series of concentrations in liquid medium.

In assay [3] the test system is Escherichia coli. Nature of the assay: Antibacterial activity against non-beta-lactamase producing Escherichia coli ATCC 25922 at 10 ug/disc after overnight incubation by disc diffusion assay. The assay is classed as functional, organism-based. The gist of the method: (§2)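 Isolates were held at −80 °C. Five colonies were suspended in Mueller-Hinton broth to a 0.5 McFarland density and swabbed onto MH agar. Discs carried 10 μg compound, applied in methanol and dried at room temperature. Plates were incubated overnight at 37 °C, and the zone of inhibition was measured in mm from the disc edge. Controls were methanol-only and penicillin discs. Run blinded, in triplicate.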
In general terms: A growth-free zone around the sample is the usual read-out of agar diffusion tests.

In assay [4] the test system is Moraxella catarrhalis. The assay is described as follows: Antibacterial activity against beta-lactamase producing Moraxella catarrhalis isolate 6 at 500 ug/ml after overnight incubation by disc diffusion assay. Type of assay: functional, organism-based.
Assay [5] concerns Moraxella catarrhalis. Nature of the assay: Antibacterial activity against beta-lactamase producing Moraxella catarrhalis isolate 4 at 10 ug/disc after overnight incubation by disc diffusion assay. The assay is classed as functional. As to conditions: for zone of inhibition at 10 µg/disc: read-out: IZ. The essentials: as §2
The test system of assay [6] is Moraxella catarrhalis. The assay is described as follows: Antibacterial activity against beta-lactamase producing Moraxella catarrhalis isolate 4 at 500 ug/ml after overnight incubation by disc diffusion assay. The assay is classed as functional, organism-based.
The subject of assay [7] is Moraxella catarrhalis. Nature of the assay: Antibacterial activity against beta-lactamase producing Moraxella catarrhalis isolate 3 at 10 ug/disc after overnight incubation by disc diffusion assay. Type of assay: functional. The essentials: as §2
The test system of assay [8] is Moraxella catarrhalis. The assay is described as follows: Antibacterial activity against beta-lactamase producing Moraxella catarrhalis isolate 5 at 500 ug/ml after overnight incubation by disc diffusion assay. The assay is classed as functional, organism-based.
Assay [9] relates to Mycobacterium tuberculosis. Nature of the assay: Antimycobacterial activity against wild type Mycobacterium tuberculosis H37Rv at 200 ug/ml by Alamar blue assay. Type of assay: functional, organism-based.
The test system of assay [10] is Pseudomonas aeruginosa. The assay is described as follows: Antibacterial activity against non-beta-lactamase producing Pseudomonas aeruginosa ATCC 27853 at 10 ug/disc after overnight incubation by disc diffusion assay. The assay is classed as functional, organism-based. The gist of the method: as §2
Assay [11] relates to Staphylococcus aureus. The assay is described as follows: Antibacterial activity against non-beta-lactamase producing Staphylococcus aureus ATCC 25923 at 10 ug/disc after overnight incubation by disc diffusion assay. The assay is classed as functional, organism-based. The gist of the method: as §2
Assay [12] has as its system Enterococcus faecalis. The assay is described as follows: Antibacterial activity against non-beta-lactamase producing Enterococcus faecalis ATCC 29212 after 48 hrs by microdilution broth method. The assay is classed as functional, organism-based. The essentials: as §1
The subject of assay [13] is Enterococcus faecalis. Nature of the assay: Antibacterial activity against non-beta-lactamase producing Enterococcus faecalis ATCC 29212 at 10 ug/disc after overnight incubation by disc diffusion assay. The assay is classed as functional, organism-based. The essentials:
as §2

Assay [14] deals with Moraxella catarrhalis. Nature of the assay: Antibacterial activity against beta-lactamase producing Moraxella catarrhalis isolate 2 at 500 ug/ml after overnight incubation by disc diffusion assay. Type of assay: functional, organism-based.
Assay [15] concerns Moraxella catarrhalis. Nature of the assay: Antibacterial activity against beta-lactamase producing Moraxella catarrhalis isolate 2 at 10 ug/disc after overnight incubation by disc diffusion assay. The assay is classed as functional. As to conditions: for zone of inhibition at 10 µg/disc: read-out: IZ. The gist of the method:
as §2

The test system of assay [16] is Moraxella catarrhalis. The assay is described as follows: Antibacterial activity against beta-lactamase producing Moraxella catarrhalis isolate 5 at 10 ug/disc after overnight incubation by disc diffusion assay. Type of assay: functional. As to conditions: for zone of inhibition at 10 µg/disc: read-out: IZ. The gist of the method: as §2
The subject of assay [17] is Moraxella catarrhalis. Nature of the assay: Antibacterial activity against beta-lactamase producing Moraxella catarrhalis isolate 3 at 500 ug/ml after overnight incubation by disc diffusion assay. Type of assay: functional, organism-based.
Assay [18] relates to Moraxella catarrhalis. The assay is described as follows: Antibacterial activity against beta-lactamase producing Moraxella catarrhalis isolate 1 at 10 ug/disc after overnight incubation by disc diffusion assay. Type of assay: functional. As to conditions: for zone of inhibition at 10 µg/disc: read-out: IZ. The gist of the method: as §2
In assay [19] the test system is Pseudomonas aeruginosa. The assay is described as follows: Antibacterial activity against non-beta-lactamase producing Pseudomonas aeruginosa ATCC 27853 after 48 hrs by microdilution broth method. Type of assay: functional, organism-based. The essentials: as §1

Take `O=C1CC(Sc2cccs2)N1S(=O)(=O)O` (racemic): the outcome in assay [1], in assay [2], in assay [3], in assay [10], in assay [11] and in [12] was inactive. Also, the outcome in assay [13] and in [19] was inactive. Besides, the “antibacterial activity (active/not active)” value in assay [4], in assay [6], in [8], in assay [14] and in assay [17] was “Active” in each case. Further, the “inhibition zone (IZ)” value in [5], in assay [7], in assay [15], in assay [16] and in assay [18] was “inactive” in each case. Further, the “antimycobacterial activity (active/not active)” value in assay [9] is “Active”.
On to `CCOC(=O)CN1C(=O)C(OC)C1C(C)(C)SSC` (racemic), for which the result in assay [1], in assay [2], in assay [3], in [10], in [11] and in assay [12] was inactive. Besides, the result in [13] and in assay [19] was inactive. Moreover, the “antibacterial activity (active/not active)” value in [4], in [6], in assay [8], in assay [14] and in assay [17] was “Active” each time. For the same compound, the “inhibition zone (IZ)” value in assay [5], in [7], in assay [15], in [16] and in assay [18] was “inactive” each time. Also, the “antimycobacterial activity (active/not active)” value in assay [9] is “Active”.
Turning to `O=C1CC(Sc2ccccc2)N1S(=O)(=O)O` (racemic), the result in assay [1], in [2], in assay [3], in [10], in [11] and in assay [12] was inactive. Besides, the outcome in assay [13] and in assay [19] was inactive. The “inhibition zone (IZ)” value in assay [5], in assay [7], in [15], in assay [16] and in assay [18] was “inactive” throughout.
With `Nc1ccc(SC2CC(=O)N2)cc1` (racemic), the outcome in assay [1], in assay [2], in assay [3], in [10], in assay [11] and in assay [12] was inactive. For the same compound, the result in [13] and in [19] was inactive. Also, the “antibacterial activity (active/not active)” value in assay [4], in [6], in [8], in [14] and in assay [17] was “Active” throughout. The “antimycobacterial activity (active/not active)” value in assay [9] was “Active”.
In the case of `O=C1CC(SCCCO)N1` (racemic), the result in [1], in assay [2], in assay [3], in assay [10], in [11] and in assay [12] was inactive. The result in assay [13] and in [19] was inactive. The “antibacterial activity (active/not active)” value in [4], in [6], in [8], in assay [14] and in assay [17] was “inactive” in each case. Moreover, the “antimycobacterial activity (active/not active)” value in assay [9] is “inactive”.
As to `CCC(C=O)(CC)SSC(C=O)(CC)CC`, the outcome in [1], in assay [2], in assay [3], in assay [10], in [11] and in assay [12] was inactive. Moreover, the outcome in assay [13] and in assay [19] was inactive. Further, the zone of inhibition at 10 µg/disc in [5] was 5 mm; in assay [15], 10 mm; in assay [16], 10 mm; in assay [18] it was 10 mm. Besides, in [7], the “inhibition zone (IZ)” value is “inactive”.
For the compound `CCOC(=O)CN1C(=O)C(OC)C1C(S)(CC)CC` (racemic), the result in assay [1], in assay [2], in [3], in assay [10], in assay [11] and in [12] was inactive. Moreover, the result in assay [13] and in assay [19] was inactive. Besides, the “antibacterial activity (active/not active)” value in assay [4], in [6], in assay [8], in assay [14] and in assay [17] was “inactive” throughout. For the same compound, in assay [9], the “antimycobacterial activity (active/not active)” value is “inactive”.
As for `O=C1CC(SCCO)N1` (racemic), the outcome in [1], in assay [2], in assay [3], in assay [10], in assay [11] and in assay [12] was inactive. Besides, the outcome in assay [13] and in assay [19] was inactive. Moreover, the “antibacterial activity (active/not active)” value in assay [4], in assay [6], in assay [8], in [14] and in [17] was “inactive” in each case. Moreover, the “antimycobacterial activity (active/not active)” value in assay [9] was “inactive”.
Consider `CCC(S)(CC)CO`, for which the outcome in [1], in assay [2], in assay [3], in assay [10], in assay [11] and in assay [12] was inactive. Besides, the outcome in assay [13] and in assay [19] was inactive. Also, the zone of inhibition at 10 µg/disc in assay [5] was 3 mm; in [15] it was 3 mm; in assay [16] it was 12 mm; in assay [18] it was 5 mm. Also, the “inhibition zone (IZ)” value in assay [7] is “inactive”.
On to `O=C1CC(Sc2ccc(S)cc2)N1S(=O)(=O)O` (racemic), for which the result in assay [1], in assay [2], in assay [3], in [10], in assay [11] and in assay [12] was inactive. The result in assay [13] and in assay [19] was inactive. Moreover, the “antibacterial activity (active/not active)” value in assay [4], in [6], in [8], in assay [14] and in assay [17] was “Active” throughout. Moreover, the “antimycobacterial activity (active/not active)” value in assay [9] was “Active”.
